Values after ≈ are worked out from the molar mass of the structure shown. Active and inactive are the calls of the source. No cut-off for these calls is given here.

Data set [1] in a line: Growth inhibition of HEK293 cells after 24 hrs by MTT assay. The format is cell-based. As to conditions: human, read-out: ED50. In outline:
(§1)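 HEK293 cells in DMEM (4.5 g/L glucose) with 10% FBS and 1% penicillin-streptomycin, seeded at 10⁵ cells/mL. Inhibitor from 10 mM stock diluted threefold across 10 wells; 37 °C for 24 or 96 h.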

For data set [2], the system named is Bacillus subtilis. As to the kind of experiment: Antibacterial activity against Bacillus subtilis (Ehrenberg) Cohn ATCC 6051 assessed as growth inhibition in presence of HMBPP after 12 hrs. The format is functional, organism-based. As to conditions: (Ehrenberg) Cohn ATCC 6051, 12 h. In outline:
(§2)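 Rescue format: log-phase B. subtilis in LB with rescue agent(s) at 50 µM each, alone or as pairwise combinations of UP, MK-4, FPP or HMBPP. Inhibitor diluted threefold across 12 wells from a 100 µM–1 mM start; 37 °C, 200 rpm, 12 h. Growth inhibition read as OD600; ED50-based fold-rescue; duplicate.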

The test system of data set [3] is Bacillus subtilis. As to the kind of experiment: Antibacterial activity against Bacillus subtilis (Ehrenberg) Cohn ATCC 6051 assessed as growth inhibition in presence of FPP and UP after 12 hrs. In kind it is functional, organism-based. The note with it: (Ehrenberg) Cohn ATCC 6051, 12 h. A digest of the protocol:
as §2

In data set [4] the test system is Bacillus subtilis. As to the kind of experiment: Antibacterial activity against Bacillus subtilis (Ehrenberg) Cohn ATCC 6051 in absence of fetal bovine serum after 12 hrs. The format is functional. The note with it: (Ehrenberg) Cohn ATCC 6051, 12 h, read-out: ED50 (the source's name). A digest of the protocol:
(§3)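 Log-phase B. subtilis diluted 500-fold into LB containing 0%, 4% or 10% fetal bovine serum. Inhibitor threefold serially diluted across 12 wells from a 100 µM–1 mM start; incubated 12 h at 37 °C with 200 rpm shaking; growth inhibition by OD600.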

Data set [5] concerns Clostridioides difficile. As to the kind of experiment: Antibacterial activity against Clostridioides difficile ATCC 43255 after 48 hrs. As to conditions: ATCC 43255, 48 h. In kind it is functional. A digest of the protocol: (§4)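 Grown anaerobically 48 h at 37 °C on brain heart infusion agar supplemented with yeast extract, L-cysteine, vitamin K1 and hemin. Inoculum set to a 0.5 McFarland standard, then diluted in supplemented BHI broth to ~5 × 10^5 CFU/mL. Broth dilution over 64–0.5 μM, incubated anaerobically 48 h at 37 °C. MIC read visually as lowest concentration inhibiting growth.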

For data set [6], the system named is Bacillus subtilis. As to the kind of experiment: Antibacterial activity against Bacillus subtilis (Ehrenberg) Cohn ATCC 6051 assessed as growth inhibition in presence of MK7 after 12 hrs. The format is functional, organism-based.
Data set [7] in a line: Growth inhibition of HEK293 cells after 96 hrs by MTT assay. In kind it is cell-based. As to conditions: human, read-out: ED50. In outline: as §1
(In general: Tetrazolium assays rely on reduction of a dye to a coloured formazan, in cell work by metabolically active cells.)

Data set [8] deals with Clostridioides difficile. Briefly: Antibacterial activity against Clostridioides difficile ATCC 1870 after 48 hrs. The format is functional. As to conditions: ATCC 1870, 48 h. A digest of the protocol:
as §4

For data set [9], the target named is T1, Farnesyl pyrophosphate synthase (Homo sapiens, UniProt P14324).
T1 sequence (P14324 whole entry): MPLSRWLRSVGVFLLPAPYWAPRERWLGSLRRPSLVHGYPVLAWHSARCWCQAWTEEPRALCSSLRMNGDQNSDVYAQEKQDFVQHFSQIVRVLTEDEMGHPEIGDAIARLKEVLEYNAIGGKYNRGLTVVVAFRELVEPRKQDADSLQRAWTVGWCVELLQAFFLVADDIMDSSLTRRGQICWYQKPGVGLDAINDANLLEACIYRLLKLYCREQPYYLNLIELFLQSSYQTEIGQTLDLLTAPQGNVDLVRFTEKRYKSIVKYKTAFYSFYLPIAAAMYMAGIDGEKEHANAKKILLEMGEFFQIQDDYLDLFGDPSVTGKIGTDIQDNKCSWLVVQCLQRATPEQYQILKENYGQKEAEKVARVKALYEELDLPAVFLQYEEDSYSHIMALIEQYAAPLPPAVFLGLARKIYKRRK
As to the kind of experiment: Inhibition of human FPPS using IPP and GPP.

Data set [10] deals with Bacillus subtilis. Briefly: Antibacterial activity against Bacillus subtilis (Ehrenberg) Cohn ATCC 6051 assessed as growth inhibition in presence of FPP after 12 hrs. The format is functional, organism-based. As to conditions: (Ehrenberg) Cohn ATCC 6051, 12 h. A digest of the protocol:
as §2

The target in data set [11] is T1, Farnesyl pyrophosphate synthase. As to the kind of experiment: Inhibition of human FPPS using IPP and GPP as substrate. A digest of the protocol:
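Expressed HsFPPS at 0.15 μM with 50 μM IPP and 50 μM GPP, 25°C, in 20 mM HEPES pH 7.5, 150 mM NaCl, 500 μM MgCl2. Enzyme preincubated 30 min at room temperature with serially diluted compound. Continuous MESG/PNP phosphate-release read-out, with pyrophosphatase added. At least 3 runs on different days; pooled data fitted by nonlinear regression for IC50.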

The test system of data set [12] is Bacillus subtilis. Briefly: Antibacterial activity against Bacillus subtilis (Ehrenberg) Cohn ATCC 6051 assessed as growth inhibition in presence of HMBPP and MK4 after 12 hrs. The format is functional, organism-based. The note with it: (Ehrenberg) Cohn ATCC 6051, 12 h. In outline: as §2
Data set [13] has as its system Bacillus subtilis. Briefly: Antibacterial activity against Bacillus subtilis (Ehrenberg) Cohn ATCC 6051 in presence of 10% fetal bovine serum after 12 hrs. In kind it is functional. As to conditions: (Ehrenberg) Cohn ATCC 6051, 12 h, read-out: ED50 (the source's name). In outline:
as §3

Data set [14] concerns Bacillus subtilis. As to the kind of experiment: Antibacterial activity against Bacillus subtilis (Ehrenberg) Cohn ATCC 6051 assessed as growth inhibition in presence of decaprenyl phosphate after 12 hrs. The format is functional, organism-based.
Another data set has as its system Candida albicans. Briefly: microbe, parasite or virus in culture. In kind it is functional. As to conditions: CAI-4, 12 h, read-out: ED50 (the source's name).
Data set [15] in a line: Lipophilicity, log D of the compound at pH 7.4. The format is physicochemical. As to conditions: buffer.
Data set [16] can be described thus: Inhibition of Escherichia coli OPPS using IPP as substrate.
A further data set deals with Staphylococcus aureus. As to the kind of experiment: Antibacterial activity against Staphylococcus aureus Newman after 12 hrs. The format is functional. The note with it: read-out: ED50 (the source's name). A digest of the protocol:
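Log-phase S. aureus culture in tryptic soy broth (OD600 ~0.3, then diluted 500-fold). Inhibitors two-fold serially diluted across 12 wells from a 100 µM–1 mM start; 37 °C, 200 rpm, 12 h; OD600 read for growth inhibition.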

The test system of another data set is Bacillus anthracis. Briefly: Antibacterial activity against Bacillus anthracis Sterne after 12 hrs. As to conditions: read-out: ED50 (the source's name). In kind it is functional.
The subject of data set [17] is Bacillus subtilis. As to the kind of experiment: Antibacterial activity against Bacillus subtilis (Ehrenberg) Cohn ATCC 6051 after 12 hrs. In kind it is functional. The note with it: (Ehrenberg) Cohn ATCC 6051, 12 h, read-out: ED50 (the source's name). In outline: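 Log-phase LB culture (grown to OD600 ~0.3, then diluted 500-fold) exposed to two-fold serial dilutions of inhibitor starting at 100 µM–1 mM across 12 wells; 37 °C, 200 rpm shaking, 12 h. OD600 read and ED50 fitted; duplicate or triplicate.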

For `CC(C)CCCC(C)CCn1cc[n+](CC(P(=O)([O-])O)P(=O)(O)O)c1` (configuration not stated), in data set [1], the GI50 at 24 h is 420 µM.
As for `CC(C)CCCC(C)CCOc1ccc[n+](CC(P(=O)([O-])O)P(=O)(O)O)c1` (configuration not stated), the IC50 (usually the midpoint of a concentration-inhibition curve) with Bacillus subtilis [2] is 2.1 µg/mL; in the data set on Bacillus subtilis [3], 8.9 µg/mL; in data set [9], 0.23 µM; with Bacillus subtilis [10], 3.5 µg/mL; in data set [11] it was 0.23 µM; in the data set on Bacillus subtilis [12], 8.9 µg/mL. For the same molecule, the EC50 is 1 µg/mL (≈ 2.36 µM) with Bacillus subtilis [4] and 1.7 µg/mL in the data set with Bacillus subtilis [13]. In addition, the MIC in the data set on Clostridioides difficile [5] and with Clostridioides difficile [8] was 6.8 µg/mL (≈ 16.1 µM) in each case. The outcome with Bacillus subtilis [6] and in the data set with Bacillus subtilis [14] was Active. Besides, in data set [7], the GI50 at 96 h is 76 µM. In [1], the GI50 at 24 h stood at 620 µM.
As for `O=P([O-])(O)C(C[n+]1ccc(-c2ccc3oc4ccccc4c3c2)cc1)P(=O)(O)O` (configuration not stated), the EC50 in the data set on Candida albicans is above 50 µg/mL.
`CC(C)CCCC(C)CCOc1cc[n+](CC(P(=O)([O-])O)P(=O)(O)O)cc1` (configuration not stated): the EC50 was 5.7 µg/mL (≈ 13.5 µM) in the data set with Bacillus subtilis [4] and 28 µg/mL in the data set on Bacillus subtilis [13]. The GI50 at 96 h in data set [7] amounted to 800 µM. In data set [11], this molecule displayed an IC50 of 100 µM. Further, the GI50 at 24 h in [1] was at least 1000 µM. Moreover, the logD (as a rule, the decadic logarithm of the distribution of all forms, ionised or not, between an organic phase and buffer at a given pH) in [15] is reported as -5.82.
On to `CCCCCCCCCCOc1ccc[n+](CC(P(=O)([O-])O)P(=O)(O)O)c1` (configuration not stated), for which, in [16], the IC50 fell in the range of 0.006 to 0.02 µM. The EC50 in the data set with Candida albicans is above 50 µg/mL.
With `CCCCCCCCCCCCCCOc1cccc(O)c1C(=O)O`, in the data set with Candida albicans, the EC50 was above 50 µg/mL.
Regarding `CC(C)CCCC(C)CCCC(C)CCCC(C)CCOc1ccc[n+](CC(P(=O)([O-])O)P(=O)(O)O)c1` (configuration not stated), in data set [15] (read-out: logD), the logD is -1.85.
Still for that read-out and setting: the value for `CC(C)CCCC(C)CCCC(C)CCOc1ccc[n+](CC(P(=O)([O-])O)P(=O)(O)O)c1` (configuration not stated) was -3.48.
Take `CCCCCCCCCCOc1cccc(CC(O)(P(=O)(O)O)P(=O)(O)O)c1`: the IC50 in data set [9] amounted to 550 µM; in data set [16], 11 µM.
As to `CC(C)CCCC(C)CCOc1ccnc(NCC(P(=O)(O)O)P(=O)(O)O)c1` (configuration not stated), in data set [15] (read-out: logD), the logD is -2.31.
On to `O=P([O-])(O)C(Cn1cc[n+](CCCc2ccc(F)c(F)c2)c1)P(=O)(O)O` (configuration not stated), for which the EC50 with Bacillus subtilis [4] was 26 µg/mL (≈ 63.4 µM); in the data set with Staphylococcus aureus, 30 µg/mL (≈ 73.1 µM); with Bacillus anthracis it was above 100 µg/mL; in the data set on Bacillus subtilis [17] it was above 100 µg/mL; in the data set with Bacillus subtilis [13], 38 µg/mL; in the data set with Candida albicans, 2 µg/mL (≈ 4.88 µM). Besides, in data set [1], the GI50 at 24 h turned out to be 600 µM.
Regarding `CC(C)CCCC(C)CCSc1ccc[n+](CC(P(=O)([O-])O)P(=O)(O)O)c1` (configuration not stated), in data set [1], the GI50 at 24 h was 510 µM. Further, the logD in data set [15] is recorded as -5.09.
Take `CC(C)CCCC(C)c1cnc(NCC(P(=O)(O)O)P(=O)(O)O)s1` (configuration not stated): the logD in [15] (read-out: logD) was -2.96.
For `CC(C)CCCC(C)CCOc1ccc[n+](CC(O)(P(=O)([O-])O)P(=O)(O)O)c1` (configuration not stated), in data set [1], the GI50 at 24 h was 1100 µM.
With `O=P(O)(O)C(O)(Cc1cccc(-c2cccc3c2oc2ccccc23)c1)P(=O)(O)O`, the EC50 in the data set on Candida albicans is above 50 µg/mL.

Values taken from ChEMBL document CHEMBL4480404, “Discovery of Lipophilic Bisphosphonates That Target Bacterial Cell Wall and Quinone Biosynthesis” (J Med Chem, 2019).
